{"source": "paper PMC9902323", "about": "(Clinical Drug Investigation, 2023)", "key": {"[1]": {"experiment": "Pharmacokinetics", "format": "in vivo, human", "conditions": "single s.c. dose 5.6 U/kg; p < 0.001"}, "[2]": {"tested_on": "individuals with type 2 diabetes", "experiment": "Safety assessments", "format": "in vivo, human", "conditions": "all injection regions; N (%) of 25", "in_short": "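Over three treatment periods, 25 participants with type 2 diabetes each received one 5.6 U/kg s.c. dose per region (thigh, abdomen, upper arm), stayed in-house to 60 h, and underwent a 36–60 h glucose clamp at 7.5 mmol/L. Monitoring covered adverse events, labs, vital signs and examination. Hypoglycaemia levels: 1, plasma glucose <3.9 and ≥3.0 mmol/L; 2, <3.0 mmol/L; 3, severe cognitive impairment needing assistance.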"}, "[3]": {"tested_on": "albumin", "conditions": "after s.c. administration and absorption into the circulation; cited from earlier work"}}, "data": [{"substance": "insulin icodec", "values": [{"measurement": "Cmax after single dose higher for upper arm versus thigh", "setting": "[1]", "result": 24, "unit": "%"}, {"measurement": "Participants reporting adverse events", "setting": "[2]", "result": "12 (48%) participants"}, {"measurement": "Binding to albumin", "setting": "[3]", "result": "binds strongly to albumin"}]}]}
